Data from ChEMBL document CHEMBL5236602, “Synthesis and Characterization of NUC-7738, an Aryloxy Phosphoramidate of 3'-Deoxyadenosine, as a Potential Anticancer Agent” (J Med Chem, 2022).
Activity calls are given as the source filed them. No cut-off for these calls is given here.

Columns and labels:
MV4-11 [1] = test: Cytotoxicity against human MV4-11 cells assessed as maximum cell growth inhibition incubated for 72 hrs by MTS assay relative to control; format: functional
Procedure, shortened: (§1)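 Cells from the 20-line panel were seeded the day before dosing, then exposed to compound for 72 h. MTS was added, followed by 4 h at 37 °C, and absorbance was read. Nine serial 3.16-fold dilutions were tested, top 198 μM, in duplicate. MI% is the maximum inhibitory effect across the tested concentration range.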

[2] = Prodrug conversion in human HL-60 cells assessed as fold increase in 3'-dATP level at 50 uM incubated for 2 hrs by LC-MS/MS analysis relative to 3'-Deoxyadenosine; format: ADME, cell-based; conditions: hl-60, 2 h
NCI-H929 = test: Cytotoxicity against human NCI-H929 cells assessed as maximum cell growth inhibition incubated for 72 hrs by MTS assay relative to control; format: functional; procedure, shortened: as §1
RL [3] = test: Cytotoxicity against deoxynucleotidyl transferase-negative human RL cells assessed as cell death preincubated with adenosine deaminase inhibitor, EHNA for 5 mins followed by compound addition and […]; format: functional, cell-based
HT-29 = test: Cytotoxicity against human HT-29 cells assessed as cell death incubated for 72 hrs by MTS assay; format: functional; conditions: read-out: LC50 (the source's name)
Procedure, shortened: (§2)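 Contracted MTS assay. Cells seeded the day before treatment and exposed 72 h to nine serial concentrations (3.16-fold steps, top 198 μM), tested in duplicate. MTS added, then 4 h at 37 °C and absorbance read. LC50 is the concentration killing 50% of cells. MI% is the maximum inhibition over the tested range.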

Leukemic stem cell = test: Cytotoxicity against human leukemic stem cells (Lin-/CD34+/CD38-/CD123+) in myeloid leukemia cell line KG-1a assessed as reduction in LSC population at >1 uM incubated for 72 hrs
HepG2 [4] = test: Cytotoxicity against human HepG2 cells assessed as maximum cell growth inhibition incubated for 72 hrs by MTS assay relative to control; format: functional; procedure, shortened: as §1
HEL 92.1.7 [5] = test: Cytotoxicity against human HEL 92.1.7 cells assessed as maximum cell growth inhibition incubated for 72 hrs by MTS assay relative to control; format: functional; procedure, shortened: as §1
MIA PaCa-2 [6] = test: Cytotoxicity against human MIA PaCa-2 cells assessed as maximum cell growth inhibition incubated for 72 hrs by MTS assay relative to control; format: functional; procedure, shortened: as §1
[7] = Prodrug conversion in human RL cells assessed as fold increase in 3'-dATP level at 50 uM incubated for 2 hrs by LC-MS/MS analysis relative to 3'-Deoxyadenosine; format: ADME, cell-based
MCF7 [8] = test: Cytotoxicity against human MCF7 cells assessed as cell death incubated for 72 hrs by MTS assay; format: functional; conditions: read-out: LC50 (the source's name); procedure, shortened: as §2
SW-620 [9] = test: Cytotoxicity against human SW620 cells assessed as maximum cell growth inhibition incubated for 72 hrs by MTS assay relative to control; format: functional; procedure, shortened: as §1
SW-620 [10] = test: Cytotoxicity against human SW620 cells assessed as cell death incubated for 72 hrs by MTS assay; format: functional; conditions: read-out: LC50 (the source's name); procedure, shortened: as §2
BXPC-3 [11] = test: Cytotoxicity against human BXPC-3 cells assessed as maximum cell growth inhibition incubated for 72 hrs by MTS assay relative to control; format: functional; procedure, shortened: as §1
RL [12] = test: Cytotoxicity against deoxynucleotidyl transferase-negative human RL cells assessed as cell death preincubated with adenosine kinase inhibitor, A-134974 for 5 mins followed by compound addition and […]; format: functional, cell-based
RPMI-8226 = test: Cytotoxicity against human RPMI-8226 cells assessed as cell death incubated for 72 hrs by MTS assay; format: functional; conditions: read-out: LC50 (the source's name); procedure, shortened: as §2
MOLT-4 = test: Cytotoxicity against human MOLT-4 cells assessed as cell death incubated for 72 hrs by MTS assay; format: functional; conditions: read-out: LC50 (the source's name); procedure, shortened: as §2
[13] = Prodrug conversion in human K562 cells assessed as fold increase in 3'-dATP level at 50 uM incubated for 2 hrs by LC-MS/MS analysis relative to 3'-Deoxyadenosine; format: ADME, cell-based; conditions: k562, 2 h
MCF7 [14] = test: Cytotoxicity against human MCF7 cells assessed as maximum cell growth inhibition incubated for 72 hrs by MTS assay relative to control; format: functional; procedure, shortened: as §1
[15] = Cytotoxicity against human HS 445 cells assessed as cell death incubated for 72 hrs by MTS assay; format: functional; conditions: read-out: LC50 (the source's name); procedure, shortened: as §2
CCRF-CEM [16] = test: Cytotoxicity against deoxynucleotidyl transferase-positive human CCRF-CEM cells assessed as cell death preincubated with adenosine deaminase inhibitor, EHNA for 5 mins followed by compound addition and […]; format: functional, cell-based
RL [17] = test: Cytotoxicity against human RL cells assessed as maximum cell growth inhibition incubated for 72 hrs by MTS assay relative to control; format: functional; procedure, shortened: as §1
CCRF-CEM [18] = test: Potency index, ratio of 3'-Deoxyadenosine LC50 to test compound LC50 for cytotoxicity against human CCRF-CEM cells assessed as cell death incubated for 72 hrs by MTS assay; format: functional
K562 [19] = test: Cytotoxicity against human K562 cells assessed as cell death incubated for 72 hrs by MTS assay; format: functional; conditions: read-out: LC50 (the source's name); procedure, shortened: as §2
[20] = Prodrug conversion in human CCRF-CEM cells assessed as fold increase in 3'-dATP level at 50 uM incubated for 2 hrs by LC-MS/MS analysis relative to 3'-Deoxyadenosine; format: ADME, cell-based
[21] = Metabolic stability in pooled cryopreserved human hepatocytes assessed as half life at 1 uM incubated for 60 mins by HPLC-MS/MS analysis; format: ADME, cell-based, Hepatocyte
Procedure, shortened: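 Pooled cryopreserved human hepatocytes were thawed, washed and resuspended in Krebs–Henseleit buffer, pH 7.3. Compound was added at 1 μM final and incubated 0 and 60 min at 37 °C/5% CO2. Reactions were stopped with acetonitrile, centrifuged, and the supernatant analysed by HPLC-MS/MS.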

Z-138 [22] = test: Cytotoxicity against human Z138 cells assessed as cell death incubated for 72 hrs by MTS assay; format: functional; conditions: read-out: LC50 (the source's name); procedure, shortened: as §2
KG-1 [23] = test: Cytotoxicity against human KG-1 cells assessed as cell death incubated for 72 hrs by MTS assay; format: functional; procedure, shortened: as §2
MIA PaCa-2 [24] = test: Cytotoxicity against human MIA PaCa-2 cells assessed as cell death incubated for 72 hrs by MTS assay; format: functional; conditions: read-out: LC50 (the source's name); procedure, shortened: as §2
HepG2 [25] = test: Cytotoxicity against human HepG2 cells assessed as cell death incubated for 72 hrs by MTS assay; format: functional; conditions: read-out: LC50 (the source's name); procedure, shortened: as §2
MV4-11 [26] = test: Cytotoxicity against human MV4-11 cells assessed as cell death incubated for 72 hrs by MTS assay; format: functional; conditions: read-out: LC50 (the source's name); procedure, shortened: as §2
HEL 92.1.7 [27] = test: Cytotoxicity against human HEL 92.1.7 cells assessed as cell death incubated for 72 hrs by MTS assay; format: functional; conditions: read-out: LC50 (the source's name); procedure, shortened: as §2
K562 [28] = test: Potency index, ratio of 3'-Deoxyadenosine LC50 to test compound LC50 for cytotoxicity against human K562 cells assessed as cell death incubated for 72 hrs by MTS assay; format: functional
THP-1 = test: Cytotoxicity against human THP-1 cells assessed as cell death incubated for 72 hrs by MTS assay; format: functional; conditions: read-out: LC50 (the source's name); procedure, shortened: as §2
HL-60 [29] = test: Cytotoxicity against human HL-60 cells assessed as maximum cell growth inhibition incubated for 72 hrs by MTS assay relative to control; format: functional; procedure, shortened: as §1
Jurkat = test: Cytotoxicity against human Jurkat cells assessed as cell death incubated for 72 hrs by MTS assay; format: functional; conditions: read-out: LC50 (the source's name); procedure, shortened: as §2
KG-1 [30] = test: Cytotoxicity against human KG-1 cells assessed as maximum cell growth inhibition incubated for 72 hrs by MTS assay relative to control; format: functional; procedure, shortened: as §1
BXPC-3 [31] = test: Cytotoxicity against human BXPC-3 cells assessed as cell death incubated for 72 hrs by MTS assay; format: functional; conditions: read-out: LC50 (the source's name); procedure, shortened: as §2
HL-60 [32] = test: Cytotoxicity against human HL-60 cells assessed as cell death incubated for 72 hrs by MTS assay; format: functional; conditions: read-out: LC50 (the source's name); procedure, shortened: as §2
Z-138 [33] = test: Cytotoxicity against human Z138 cells assessed as maximum cell growth inhibition incubated for 72 hrs by MTS assay relative to control; format: functional; procedure, shortened: as §1

## C[C@@H](NP(=O)(OC[C@@H]1C[C@@H](O)[C@H](n2cnc3c(N)ncnc32)O1)Oc1cccc2ccccc12)C(=O)OCc1ccccc1 (stereo not given in full)
MV4-11 [1]
  Imax: 99%
[2]
  fold change (FC): 3
NCI-H929
  Imax: 99%
RL [3]
  Activity: Active
HT-29
  CC50: 7.52 µM
Leukemic stem cell
  Activity: inactive
HepG2 [4]
  Imax: 95%
HEL 92.1.7 [5]
  Imax: 98%
MIA PaCa-2 [6]
  Imax: 98%
[7]
  fold change (FC): 3
MCF7 [8]
  CC50: 1.39 µM
SW-620 [9]
  Imax: 93%
SW-620 [10]
  CC50: 11.4 µM
BXPC-3 [11]
  Imax: 90%
RL [12]
  Activity: Active
RPMI-8226
  CC50: 19 µM
MOLT-4
  CC50: 0.32 µM
[13]
  fold change (FC): 3
MCF7 [14]
  Imax: 99%
[15]
  CC50: 10.2 µM
CCRF-CEM [16]
  Activity: Active
RL [17]
  Imax: 96%
CCRF-CEM [18]
  RatioLC50: 3
K562 [19]
  CC50: 4.93 µM
[20]
  fold change (FC): 3
[21]
  half-life at 1 µM: 43.4 min
Z-138 [22]
  CC50: 6.32 µM
KG-1 [23]
  LC50: 11.03 µM
MIA PaCa-2 [24]
  CC50: 3.73 µM
HepG2 [25]
  CC50: 11.5 µM
MV4-11 [26]
  CC50: 1.48 µM
HEL 92.1.7 [27]
  CC50: 2.94 µM
K562 [28]
  RatioLC50: 3
THP-1
  CC50: 46.5 µM
HL-60 [29]
  Imax: 100%
Jurkat
  CC50: 0.9 µM
KG-1 [30]
  Imax: 100%
BXPC-3 [31]
  CC50: 74 µM
HL-60 [32]
  CC50: 6.37 µM
Z-138 [33]
  Imax: 100%
